Converted amounts (≈) assume the structure as drawn. The source made the active and inactive calls. No cut-off for these calls is given here.

One test concerns Bacillus subtilis. Nature of the test: Antibacterial activity against Bacillus subtilis DSM 10 after 16 to 20 hrs by microdilution method. The class given is functional. The gist of the method:
(§1)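 Samples were serially diluted from 2 mg/mL stocks and the cells added. Growth was 16−20 h at the optimal temperature (30 or 37 °C). MIC was taken as the lowest concentration with no visible growth.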

Another test relates to Micrococcus luteus. Briefly: Antibacterial activity against Micrococcus luteus DSM 1790 after 16 to 20 hrs by microdilution method. The class given is functional. The gist of the method:
as §1
Background: Broth dilution looks for growth in wells or tubes with falling amounts of substance.

The subject of another test is Escherichia coli. Briefly: Antibacterial activity against TolC-deficient Escherichia coli after 16 to 20 hrs by microdilution method. It counts as functional. The gist of the method: as §1
Another test deals with Staphylococcus carnosus. Nature of the test: Antibacterial activity against Staphylococcus carnosus DSM 20501 after 16 to 20 hrs by microdilution method. The class given is functional. In short, it runs like this:
as §1

The subject of test [1] is Pseudomonas putida. Nature of the test: Inhibition of N-acyl-homoserinlactone-related quorum sensing activity in Pseudomonas putida F117 at 5 uM measured up to 5.5 hrs by fluorescence assay. The gist of the method:
(§2)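 The sensor strain P. putida F117 (pKRC12) was grown overnight in Luria−Bertani medium with gentamycin (20 μg/mL) at 30 °C, shaking at 160 rpm. Test samples were added at different concentrations.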

The test system of test [2] is Pseudomonas putida. Nature of the test: Induction of N-acyl-homoserinlactone-related quorum sensing activity in Pseudomonas putida F117 measured up to 5.5 hrs by fluorescence assay. The gist of the method:
as §2

The next test relates to Staphylococcus aureus. Briefly: Antibacterial activity against Staphylococcus aureus Newman after 16 to 20 hrs by microdilution method. It counts as functional. In short, it runs like this: as §1
The next test has as its system Mucor hiemalis. Nature of the test: Antibacterial activity against Mucor hiemalis DSM 2656 after 16 to 20 hrs by microdilution method. The class given is functional. The gist of the method: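 The fungus, in mid-log phase, was diluted to about 5 × 10⁵ to 5 × 10⁶ cfu/mL final in Myc medium (1% phytone peptone, 1% glucose, 50 mM HEPES, pH 7.0). Samples were serially diluted from 2 mg/mL stocks. Growth was 16−20 h at 30 or 37 °C. MIC was taken as the lowest concentration with no visible growth.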

In general, MIC refers to the least concentration at which growth counts as inhibited. A low value points to greater potency. On to `CCCCCC/C=C\CCCCCC(O)CC(=O)N[C@@H](C)C(=O)OC` (stereo partly specified), for which the MIC was 128 mg/L (≈ 360 µM) against Bacillus subtilis, 8 mg/L (≈ 22.5 µM) with Micrococcus luteus, 16 mg/L (≈ 45 µM) against Escherichia coli and 16 mg/L (≈ 45 µM) against Staphylococcus carnosus.
Take `CCCCCC/C=C\CCCCCCCC(=O)N[C@@H](C)C(=O)OC`: the inhibition result in the test with Pseudomonas putida [1] was “inactive”. The result in the test on Pseudomonas putida [2] was inactive.
For the compound `CCCCCC/C=C\CCCCCC(=O)CC(=O)N[C@@H](C)C(=O)OC`, the MIC in the test with Bacillus subtilis came out at 16 mg/L (≈ 45.3 µM); in the test on Micrococcus luteus, 16 mg/L (≈ 45.3 µM); against Escherichia coli, 16 mg/L (≈ 45.3 µM); in the test with Staphylococcus carnosus it was 8 mg/L (≈ 22.6 µM).
Consider `COC(=O)[C@H](C)NC(=O)CCCCCCC/C=C\CCCCCCO`, for which the MIC against Staphylococcus aureus lay in the range of 32 to 64 mg/L (≈ 90 to 180 µM); with Micrococcus luteus, 32 to 64 mg/L (≈ 90 to 180 µM); against Mucor hiemalis it was 32 to 64 mg/L (≈ 90 to 180 µM); against Escherichia coli it was 8 to 16 mg/L (≈ 22.5 to 45 µM). Further, the inhibition result in the test on Pseudomonas putida [1] is “inactive”. Moreover, in the test with Pseudomonas putida [2], the outcome was inactive.
